# Assay results: ChEMBL document CHEMBL6182837, “Discovery and biological evaluation of nitrofuranyl-pyrazolopyrimidine hybrid conjugates as potent antimicrobial agents targeting Staphylococcus aureus and methicillin-resistant S. aureus” (RSC Med Chem, 2025)
# The source made the active and inactive calls. The rule behind the calls is not given here.
# What was measured:
# [1] = Hemolytic activity in rabbit erythrocytes up to 200 ug/ml incubated for 4 hrs by absorbance based assay; assay type: toxicity, cell-based, Oryctolagus cuniculus; details: erythrocyte, dose < 200 µg/ml
# Staphylococcus aureus [2] = assay: Bactericidal activity against methicillin-resistant Staphylococcus aureus ATCC 15187 assessed as reduction in bacterial count incubated for 2 to 24 hrs by time-kill assay; assay type: functional, organism-based; details: time 2-24 hrs
# Staphylococcus aureus [3] = assay: Antibacterial activity against methicillin-resistant Staphylococcus aureus ATCC 15187 infected in mouse RAW264.7 cells assessed as bacterial eradication by colony counting method based microdilution method; assay type: functional, organism-based
# Summary of the method: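 RAW 264.7 macrophages infected with MRSA, then treated at multiples of MIC non-toxic to the cells, with vancomycin control; intracellular bacterial load counted as CFU ml−1; compared with infection control by one-way ANOVA.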
# [4] = Lipophilicity, logP of compound; assay type: physicochemical; details: octanol/water
# [5] = Clearance in male Balb/c mouse at 1 mg/kg, iv by LC-MS/MS analysis; assay type: ADME, organism-based; details: in vivo
# Summary of the method: (§1)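 Balb/c mice dosed 1 mg kg−1 intravenously or 30 mg kg−1 orally (2.5 mg kg−1 oral also given); plasma PK parameters derived.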
# [6] = Clearance in male Balb/c mouse at 30 mg/kg, po by LC-MS/MS analysis; assay type: ADME, organism-based; details: in vivo; summary of the method: as §1
# Staphylococcus aureus [7] = assay: Bactericidal activity against Staphylococcus aureus ATCC 29213 assessed as reduction in bacterial count at 2 to 4 times MIC incubated for 2 hrs by time-kill assay
smiles,measurement,setting,value
CCCc1nn(C)c2c(Nc3ccc(O)cc3)nc(-c3ccc([N+](=O)[O-])o3)nc12,Activity,[1],Non-toxic
same,Activity,Staphylococcus aureus [2],Dose-dependent-effect
same,Activity,Staphylococcus aureus [3],Dose-dependent-effect
same,logP,[4],2.92
same,clearance,[5],176 mL/min/kg
same,CL/F,[6],159 mL/min/kg
same,Activity,Staphylococcus aureus [7],Active
